Assay results from PMC7746607 (Nature, 2020).

Tests used:
RET-luc = RET-luc (Homo sapiens, UniProt P07949); assay: NanoBRET control kinase dose response, RET-luc; assay type: binding; details: 293T cells, tram-bo or tracer K5
[1] = biological target: BRAF and MEK1 interaction (Homo sapiens, UniProt Q02750); assay: IP/WB of endogenous MEK1 from HCT116 cells, BRAF pulldown; assay type: cell-based; details: HCT116, 200 nM, 1 hour
Outline: (§1)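 HCT116 cells were plated 48 h to ~70% confluency, then transfected (Lipofectamine 3000) with FLAG-KSR1 (2.3 μg, WT) or FLAG-BRAF (10 μg, WT). At 24 h cells got 0.1% DMSO or 200 nM test compound for 1 h, then were lysed in NP-40 buffer on ice for 30 min. 250 μg lysate was rotated 4 h at 4 °C with anti-MEK1/Protein A resin, with an IgG control. Anti-FLAG immunoblot; three independent experiments.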

SRC-luc = SRC-luc (Homo sapiens, UniProt P12931); assay: NanoBRET control kinase dose response, SRC-luc; assay type: binding; details: 293T cells, tram-bo or tracer K4
Chain of SRC-luc (P12931 whole entry): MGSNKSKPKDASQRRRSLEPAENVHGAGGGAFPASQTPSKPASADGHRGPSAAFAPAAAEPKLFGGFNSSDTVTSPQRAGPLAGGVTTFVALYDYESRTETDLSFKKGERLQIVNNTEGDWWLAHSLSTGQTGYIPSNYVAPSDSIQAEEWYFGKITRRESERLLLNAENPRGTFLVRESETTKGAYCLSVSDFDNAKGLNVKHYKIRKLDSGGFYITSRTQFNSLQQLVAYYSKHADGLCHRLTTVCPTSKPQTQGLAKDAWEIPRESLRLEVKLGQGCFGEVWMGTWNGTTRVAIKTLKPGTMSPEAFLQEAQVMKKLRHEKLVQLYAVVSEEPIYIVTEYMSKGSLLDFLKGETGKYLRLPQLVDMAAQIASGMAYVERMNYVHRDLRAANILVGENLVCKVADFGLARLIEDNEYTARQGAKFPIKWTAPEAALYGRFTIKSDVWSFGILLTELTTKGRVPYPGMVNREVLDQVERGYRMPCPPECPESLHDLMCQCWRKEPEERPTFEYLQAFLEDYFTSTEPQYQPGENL

[2] = biological target: KSR1 and MEK1 interaction (UniProt Q02750+Q61097); assay type: cell-based, mouse KSR1, human HCT116 cells; details: HCT116, wild-type KSR1, 200 nM, 1 hour
Chain of KSR1 and MEK1 interaction (Q02750 whole entry): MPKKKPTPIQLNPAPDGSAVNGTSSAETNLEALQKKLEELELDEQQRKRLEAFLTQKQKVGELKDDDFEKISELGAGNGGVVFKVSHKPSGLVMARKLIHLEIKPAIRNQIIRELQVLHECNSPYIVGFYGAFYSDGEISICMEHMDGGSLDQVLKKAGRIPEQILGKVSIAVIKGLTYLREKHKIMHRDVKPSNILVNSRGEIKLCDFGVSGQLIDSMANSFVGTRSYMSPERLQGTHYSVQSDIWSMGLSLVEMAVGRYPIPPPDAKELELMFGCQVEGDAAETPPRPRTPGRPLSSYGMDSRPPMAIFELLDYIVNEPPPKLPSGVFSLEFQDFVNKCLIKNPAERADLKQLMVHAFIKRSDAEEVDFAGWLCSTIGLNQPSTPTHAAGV
Chain of KSR1 and MEK1 interaction (Q61097 whole entry): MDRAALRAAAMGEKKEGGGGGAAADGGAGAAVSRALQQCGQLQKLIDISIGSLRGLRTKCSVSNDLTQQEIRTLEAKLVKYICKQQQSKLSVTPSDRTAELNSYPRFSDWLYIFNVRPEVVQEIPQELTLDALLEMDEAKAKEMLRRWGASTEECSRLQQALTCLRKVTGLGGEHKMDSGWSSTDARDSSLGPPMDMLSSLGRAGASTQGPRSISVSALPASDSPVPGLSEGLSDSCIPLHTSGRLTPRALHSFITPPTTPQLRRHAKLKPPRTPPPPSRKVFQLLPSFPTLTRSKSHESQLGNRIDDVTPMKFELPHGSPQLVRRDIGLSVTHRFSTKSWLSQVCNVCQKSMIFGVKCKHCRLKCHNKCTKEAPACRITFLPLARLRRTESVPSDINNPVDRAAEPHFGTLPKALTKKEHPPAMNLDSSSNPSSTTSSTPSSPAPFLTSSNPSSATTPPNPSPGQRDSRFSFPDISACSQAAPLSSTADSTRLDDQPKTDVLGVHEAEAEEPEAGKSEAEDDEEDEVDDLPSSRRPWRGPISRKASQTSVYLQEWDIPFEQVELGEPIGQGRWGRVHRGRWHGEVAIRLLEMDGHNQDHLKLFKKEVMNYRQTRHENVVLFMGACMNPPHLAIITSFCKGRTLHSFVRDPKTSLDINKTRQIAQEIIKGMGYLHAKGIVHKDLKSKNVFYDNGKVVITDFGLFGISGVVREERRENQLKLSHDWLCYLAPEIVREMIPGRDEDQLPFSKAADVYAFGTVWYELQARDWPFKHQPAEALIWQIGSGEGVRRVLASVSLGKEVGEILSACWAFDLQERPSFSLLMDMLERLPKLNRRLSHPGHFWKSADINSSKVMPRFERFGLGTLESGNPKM
Outline: as §1

KSR1-luc (KSR-bound MEK) = KSR1-luc (KSR-bound MEK) (UniProt Q02750+Q61097); assay: NanoBRET washout, intracellular residence time on KSR1-luc; assay type: binding, mouse; details: 175-minute time course, range of inhibitor concentrations, tram-bo 1 μM
Chain of KSR1-luc (KSR-bound MEK) (Q02750 whole entry): as the sequence (Q02750 whole entry) above
Chain of KSR1-luc (KSR-bound MEK) (Q61097 whole entry): as the sequence (Q61097 whole entry) above

[3] = biological target: mouse KSR1-Nanoluc (KSR-bound MEK) (UniProt Q02750+Q61097); assay: NanoBRET in-cell steady-state competition with tram-bo tracer on KSR1-luc; assay type: binding; details: MEK1-luc vs KSR1-luc
Chain of mouse KSR1-Nanoluc (KSR-bound MEK) (Q02750 whole entry): as the sequence (Q02750 whole entry) above
Chain of mouse KSR1-Nanoluc (KSR-bound MEK) (Q61097 whole entry): as the sequence (Q61097 whole entry) above

MEK1-luc = MEK1-luc (Homo sapiens, UniProt Q02750); assay: NanoBRET washout, intracellular residence time on MEK1-luc; assay type: binding; details: 175-minute time course, tram-bo 1 μM
Chain of MEK1-luc (Q02750 whole entry): as the sequence (Q02750 whole entry) above

Chain of RET-luc (P07949 29-1114): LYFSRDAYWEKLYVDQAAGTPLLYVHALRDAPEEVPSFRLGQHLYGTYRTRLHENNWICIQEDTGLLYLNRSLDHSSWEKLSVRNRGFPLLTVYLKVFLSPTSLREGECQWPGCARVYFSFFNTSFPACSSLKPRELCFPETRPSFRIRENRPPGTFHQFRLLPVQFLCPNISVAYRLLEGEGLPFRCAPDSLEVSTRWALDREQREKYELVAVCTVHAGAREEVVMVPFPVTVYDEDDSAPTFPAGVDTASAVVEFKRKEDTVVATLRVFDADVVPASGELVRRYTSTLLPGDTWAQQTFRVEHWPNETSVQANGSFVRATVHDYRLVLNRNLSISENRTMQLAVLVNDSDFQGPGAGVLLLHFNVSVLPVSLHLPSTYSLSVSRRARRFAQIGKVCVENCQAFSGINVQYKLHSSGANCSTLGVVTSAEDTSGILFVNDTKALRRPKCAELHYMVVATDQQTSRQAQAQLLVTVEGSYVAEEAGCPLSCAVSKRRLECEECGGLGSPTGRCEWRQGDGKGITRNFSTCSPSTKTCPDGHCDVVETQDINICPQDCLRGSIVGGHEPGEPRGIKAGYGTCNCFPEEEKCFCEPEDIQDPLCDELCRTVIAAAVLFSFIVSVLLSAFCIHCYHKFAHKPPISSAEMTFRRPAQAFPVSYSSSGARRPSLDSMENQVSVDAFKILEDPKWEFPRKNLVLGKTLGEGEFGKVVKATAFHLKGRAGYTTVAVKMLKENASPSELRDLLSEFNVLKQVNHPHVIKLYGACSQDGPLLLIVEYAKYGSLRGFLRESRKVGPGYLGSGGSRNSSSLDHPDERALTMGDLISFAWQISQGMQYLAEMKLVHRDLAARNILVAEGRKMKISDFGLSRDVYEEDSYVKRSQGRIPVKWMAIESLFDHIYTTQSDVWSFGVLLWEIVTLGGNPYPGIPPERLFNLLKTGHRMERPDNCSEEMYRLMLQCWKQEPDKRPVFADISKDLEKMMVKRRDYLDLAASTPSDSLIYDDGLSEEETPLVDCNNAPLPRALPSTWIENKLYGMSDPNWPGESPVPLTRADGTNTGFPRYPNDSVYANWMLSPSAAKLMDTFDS
Chain of BRAF and MEK1 interaction (Q02750 whole entry): as the sequence (Q02750 whole entry) above

dose response on RET-luc (RET-luc) | co-immunoprecipitation of BRAF via endogenous MEK [1] | dose response on SRC-luc (SRC-luc) | co-immunoprecipitation of KSR1 via endogenous MEK [2] | dissociation after washout on KSR1-luc (BRET signal recovery) (KSR1-luc (KSR-bound MEK)) | difference in potency (IC50) between KSR1-luc and MEK1-luc [3] | dissociation after washout on MEK1-luc (MEK1-luc) | SMILES
no discernible dose response | diminished binding of BRAF | no discernible dose response | sustained pulldown of KSR1 |  |  |  | CC(=O)Nc1cccc(-n2c(=O)n(C3CC3)c(=O)c3c(Nc4ccc(I)cc4F)n(C)c(=O)c(C)c32)c1 [trametinib, Trametinib]
 |  |  |  | dissociated more readily | ~ 20 fold | dissociated more readily | O=C(c1ccc(F)c(F)c1Nc1ccc(I)cc1F)N1CC(O)([C@@H]2CCCCN2)C1 [cobimetinib, Cobimetinib]
